Measurements collected from several papers.
Target: Calcium/calmodulin-dependent protein kinase type II subunit delta (CAMK2D, Homo sapiens, UniProt Q13557)

| Structure (SMILES) | read-out | method | concentration | remaining binding [%] |
| --- | --- | --- | --- | --- |
| O=C(c1ccc(Nc2ncc(Cl)c(-c3ccc(Cl)s3)n2)cc1)N1CCC(N2CCCC2)CC1 | binding | competition with immobilised ligand | 1 µM | 75 |
| O=c1nc(-c2ccccn2)sc2ccccc12 | cell-free assay | competition with immobilised ligand | 1 µM | 90 |
| O=C(NCC1CCOCC1)c1n[nH]cc1NC(=O)c1c(F)cccc1F | binding | competition with immobilised ligand | 1 µM | 89 |
| CN(C)c1nccc(-c2cnc3ncccn23)n1 | binding | – | 1 µM | 100 |
| C[C@@H](c1ccc(-n2cnc3c(N)ncnc32)cc1)N1CCc2nn(C)c(Cc3ccccc3)c2C1=O | binding | competition with immobilised ligand | 0.1 µM | 93 |
| O=C(NCCCN1CCOCC1)c1ccc(Nc2nccc(-c3cc4ccccc4s3)n2)cc1 | binding | competition with immobilised ligand | 1 µM | 86 |
| CS(=O)(=O)c1cc(C2(NC(=O)c3cncc4c3cnn4-c3ccc(F)cc3)CC2)ccn1 | cell-free assay | competition with immobilised ligand | 1 µM | 76 |
| O=C(c1ccc(Nc2ncc(Cl)c(-c3cc4ccccc4s3)n2)cc1)N1CCC(N2CCCC2)CC1 | binding | competition with immobilised ligand | 1 µM | 80 |
| c1cncc(-c2cccc(Nc3nccc(NC4CCCCC4)n3)c2)c1 | binding | competition with immobilised ligand | 10 µM | 92 |
| N[C@H]1CCN(c2nccc(-c3cnn4ncccc34)n2)C1 | binding | – | 1 µM | 100 |
| COc1ncc2cc3ccccc3nc2c1C#N | cell-free assay | competition with immobilised ligand | 5 µM | 98 |
| CNC(=O)[C@@H]1CC[C@@H](n2c(-c3ccc4cnccc4c3)nc3ccc(C(=O)NCc4cccc(C(N)=O)c4)cc32)C1 | binding | competition with immobilised ligand | 1 µM | 87 |
| Cn1nc(C(F)(F)F)cc1-c1cnc(N2CCc3cc(S(=O)(=O)Nc4c(F)cc(Cl)cc4F)cc(N4CCCC4=O)c32)nc1 | cell-free assay | competition with immobilised ligand | 1 µM | 99 |
| CN(CCCC(F)(F)F)c1nccc(-c2cnn3ncccc23)n1 | binding | – | 1 µM | 100 |
| CNC(=O)c1ccc(Nc2ncc(C(F)(F)F)c(NCc3nccnc3N(C)S(C)(=O)=O)n2)cc1 | cell-free assay | competition with immobilised ligand | 0.1 µM | 83 |
| C[C@H]1CCN(c2nccc(-c3cnn4ncccc34)n2)C1 | binding | – | 1 µM | 94 |
| CN(c1ccnc(CNc2nc(Nc3ccc4c(c3)CC(=O)N4)ncc2C(F)(F)F)n1)S(C)(=O)=O | cell-free assay | competition with immobilised ligand | 1 µM | 100 |
| F[C@@H]1CCN(c2nccc(-c3cnn4ncccc34)n2)C1 | binding | – | 1 µM | 100 |
| Cc1c(C(=O)O)cc(-c2ccc(C3CCNCC3)cc2)c2ccc(-c3ccc(C(F)(F)F)cc3)cc12 | cell-free assay | competition with immobilised ligand | 1 µM | 100 |
| COc1ccnn2ncc(-c3ccnc(N(C)C)n3)c12 | binding | – | 1 µM | 81 |
| COc1cnc(Nc2cccc(S(N)(=O)=O)c2)nc1N1CCN(c2ccccc2)CC1 | binding | competition with immobilised ligand | 1 µM | 92 |
| CCS(=O)(=O)c1cc2cc(C[C@@](O)(CC(C)(C)c3ccc(F)cc3C(N)=O)C(F)(F)F)[nH]c2cn1 | cell-free assay | competition with immobilised ligand | 1 µM | 81 |
